Source: ChEMBL document CHEMBL5357070, “Nicotinamide Phosphoribosyltransferase Positive Allosteric Modulators Attenuate Neuronal Oxidative Stress” (ACS Med Chem Lett, 2024)
One block for each compound: values may come before it. Activity calls are given as the source filed them. No cut-off for these calls is given here.

Legend:
[1] = molecular target: T1, Nicotinamide phosphoribosyltransferase (Homo sapiens, UniProt P43490); experiment: Positive allosteric modulator activity at human C-terminal his 6 tagged NAMPT using NAM and PRPP as substrate by coupled enzymatic analysis
Target sequence in this assay (P43490 whole entry): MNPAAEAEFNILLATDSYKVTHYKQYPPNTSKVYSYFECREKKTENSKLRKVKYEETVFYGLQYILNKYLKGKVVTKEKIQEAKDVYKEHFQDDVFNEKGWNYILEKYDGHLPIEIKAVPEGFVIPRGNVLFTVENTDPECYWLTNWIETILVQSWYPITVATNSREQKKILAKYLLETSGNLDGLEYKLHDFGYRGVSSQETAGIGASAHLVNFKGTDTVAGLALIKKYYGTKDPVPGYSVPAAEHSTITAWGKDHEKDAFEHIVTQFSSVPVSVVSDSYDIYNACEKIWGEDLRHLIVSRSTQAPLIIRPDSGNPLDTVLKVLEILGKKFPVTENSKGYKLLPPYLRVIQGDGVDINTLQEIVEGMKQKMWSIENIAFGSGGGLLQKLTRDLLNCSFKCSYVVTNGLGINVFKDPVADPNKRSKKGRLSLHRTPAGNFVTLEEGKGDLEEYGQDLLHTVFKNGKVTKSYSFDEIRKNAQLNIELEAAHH

[2] = molecular target: T1, Nicotinamide phosphoribosyltransferase; experiment: Positive allosteric modulator activity at C-terminal his 6 tagged NAMPT in human THP-1 cells assessed as increase in NAD+ level at 30 uM incubated for 24 hrs by NAD-glo assay relative to control; assay type: cell-based
How it was run: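 THP-1 cells in RPMI 1640 with 10% heat-inactivated FBS, seeded at 37,500 cells/well (low passage). Held 1.5 h at 37 °C, 5% CO2, then treated with compound in DMSO (final ≤1%) for 24 h. NAD+ measured by NAD+/NADH-Glo luminescence. Three separate experiments per concentration.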
Target sequence in this assay (P43490 whole entry, looked up): as the sequence (P43490 whole entry) above

[3] = test system: HT-22; experiment: Inhibition of oxidative stress in HT-22 cells assessed as fold reduction in […] induced ROS level at 0.3 uM measured after 18 to 24 hrs by MitoSOX red dye based flow cytometry analysis; assay type: functional, Mus musculus; details: time 18-24 hrs
How it was run: (§1)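 HT22 mouse hippocampal neuronal cells (passage 12-50) grown in DMEM with 10% FBS, seeded at 3,000-5,000 cells/well on poly D-lysine-coated wells and left overnight. Cells were pretreated with compound in matched DMSO/PBS vehicle for 18-24 h, then stressed with recombinant mouse TNFα for a further 18-24 h. Staining in PBS used 1 μM calcein-AM, 5 μM MitoSOX and 10 μg/mL Hoechst for 30-45 min. Mitochondrial ROS was read as MitoSOX mean intensity on a Celigo imaging cytometer and given as fold-change over vehicle. Each run had ≥3 intraplate replicates, and the assay was repeated in ≥3 separate experiments.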

[4] = test system: HT-22; experiment: Inhibition of oxidative stress in HT-22 cells assessed as fold reduction in […] induced ROS level at 2.5 uM measured after 18 to 24 hrs by MitoSOX red dye based flow cytometry analysis; assay type: functional, Mus musculus; details: time 18-24 hrs; how it was run: as §1
[5] = test system: HT-22; experiment: Inhibition of oxidative stress in HT-22 cells assessed as fold reduction in […] induced ROS level at 40 uM measured after 18 to 24 hrs by MitoSOX red dye based flow cytometry analysis; assay type: functional, Mus musculus; details: time 18-24 hrs; how it was run: as §1
[6] = test system: HT-22; experiment: Inhibition of oxidative stress in HT-22 cells assessed as fold reduction in […] induced ROS level at 5.0 uM measured after 18 to 24 hrs by MitoSOX red dye based flow cytometry analysis; assay type: functional, Mus musculus; details: time 18-24 hrs; how it was run: as §1
[7] = test system: HT-22; experiment: Inhibition of oxidative stress in HT-22 cells assessed as reduction in […] induced ROS level at 20 to 40 uM measured after 18 to 24 hrs by MitoSOX red dye based flow cytometry analysis; assay type: functional, cell-based; details: Mus musculus, dose 20-40 µM, time 18-24 hrs
How it was run: (§2)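 HT22 mouse hippocampal neuronal cells (passage 12-50) seeded at 3,000-5,000 cells/well on poly D-lysine-coated wells and incubated overnight. Cells pretreated with compound (DMSO stocks, matched vehicle) for 18-24 h, then exposed to glutamate or mouse TNFα for 18-24 h. Stained in PBS with 1 μM calcein-AM, 5 μM MitoSOX and 10 μg/mL Hoechst for 30-45 min. Imaging cytometry; MitoSOX mean intensity expressed as fold over vehicle. At least three experiments, each with at least triplicate wells.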

[8] = test system: HT-22; experiment: Neuroprotective activity against glutamate induced excitotoxicity in HT-22 cells assessed as decrease in ROS activity measured after 18 to 24 hrs MitoSOX red dye based flow cytometry analysis; assay type: functional, cell-based; details: Mus musculus, dose 1.25-40 µM, time 18-24 hrs; how it was run: as §2
[9] = test system: HT-22; experiment: Neuroprotective activity against glutamate induced excitotoxicity in HT-22 cells assessed as decrease in ROS activity at 20 to 40 uM measured after 18 to 24 hrs by MitoSOX red dye based flow cytometry analysis; assay type: functional, cell-based; details: Mus musculus, dose 20-40 µM, time 18-24 hrs; how it was run: as §2

SMILES: COc1ccc(CN(CCC2(C(C)C)CCOC(C)(C)C2)C(=O)c2ccco2)cc1 (stereo not given)
Activity [2]: 18%
fold change (FC) [3]: 1.434
fold change (FC) [4]: 1.425
fold change (FC) [5]: 1.133

SMILES: O=C(NCc1ccncc1)Nc1ccc(S(=O)(=O)N2CC3CCC(C2)O3)cc1
fold change (FC) [3]: 1.26
fold change (FC) [6]: 1.348

SMILES: COc1ccc(CNCCC2CCOCC2)cc1
EC50 [1]: Not Active

SMILES: CC(C)C1(CCN(Cc2ccc(N(C)C)cc2)C(=O)c2ccco2)CCOC(C)(C)C1 (stereo not given)
EC50 ([1]; read-out: EC50): 3.29 µM
Activity ([2]; filed as positive allosteric modulator): 88%
fold change (FC) [4]: 1.247
fold change (FC) [6]: 1.287
inhibition [7]: Active
Activity [8]: Dose-Dependent Effect
Activity [9]: Active

More lines, now with the values ahead:

EC50 ([1]; read-out: EC50): 12.8 µM
SMILES: COc1ccc(CN(CCC2(C(C)C)CCOC(C)(C)C2)C(=O)c2ccc(Br)s2)cc1 (stereo not given)

EC50 [1]: > 8 µM
SMILES: COc1ccc(CN(CCC2(C(C)C)CCOC(C)(C)C2)C(=O)c2cnc[nH]2)cc1 (stereo not given)

EC50 [1]: Not Active
SMILES: COc1ccc(CNC(=O)c2ccco2)cc1

EC50 [1]: Not Active
SMILES: COc1ccc(CN(CCC2(C(C)C)CCOC(C)(C)C2)C(=O)c2cncnc2)cc1 (stereo not given)

EC50 [1]: Not Active
SMILES: COc1ccc(CN(CCC2(C(C)C)CCOC(C)(C)C2)C(=O)c2ccco2)c(C(F)(F)F)c1 (stereo not given)

EC50 [1]: Not Active
SMILES: CC(C)C1(CCN(Cc2ccc(OC(F)(F)F)cc2)C(=O)c2ccco2)CCOC(C)(C)C1 (stereo not given)
